In brackets after ≈: the same amount, converted by molar mass. Activity calls are given as the source filed them.
Key:
[1] = molecular target: Prostaglandin E2 receptor EP4 subtype (Homo sapiens, UniProt P35408); assay: Antagonist activity at human EP4R assessed as inhibition of agonist-induced cAMP production by fluorescent cAMP tracer cAMP-d2 based FRET assay; assay type: functional
[2] = Intrinsic clearance in Han Wistar rat hepatocytes assessed as blood clearance at 1 uM after 90 mins by LC-MS/MS analysis; assay type: ADME, cell-based, Hepatocyte
Method in brief: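 Rat hepatocytes isolated with a Percoll gradient, viability by trypan blue; 1.0 × 10^6 viable cells/mL in WME + 5% FCS, compound at 1 µM, shaken at 580 rpm. Sampled 2–90 min into cold methanol; LC-MS/MS.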

[3] = Efflux ratio of apparent permeability in human Caco2 cells at 2 uM after 2 hrs by LC/MS/MS analysis; assay type: ADME, cell-based; conditions: Caco-2
Method in brief: (§1)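 Caco-2 cells seeded at 4.5 x 10^4 per well on 0.4 µm inserts and grown 15 days. Assay in FCS-free Hepes-carbonate buffer pH 7.2, with TEER checked. Compound at 2 µM final added apically or basolaterally; both sides sampled before and after 2 h at 37 °C. Papp from peak areas; efflux ratio = Papp B-A / Papp A-B; recovery calculated.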

[4] = Apparent permeability from apical to basolateral side in human Caco2 cells at 2 uM after 2 hrs by LC/MS/MS analysis; assay type: ADME, cell-based; conditions: Caco-2; method in brief: as §1
[5] = system: Rattus norvegicus; assay: Antinociceptive activity in Sprague-Dawley rat model of dmPGE2-induced pain behavior assessed as increase in paw withdrawal thresholds at 5 mg/kg, po pretreated 60 mins before dmPGE2 addition and measured after 30 mins post dmPGE2 injection; assay type: functional, organism-based
Method in brief: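 Male Sprague-Dawley rats, 220–265 g. Compound suspended in 0.5% CMC and given orally; vehicle controls. At 60 min, 10 µg dmPGE2 in PBS injected into the plantar surface of the left hind paw. Electronic von Frey thresholds taken 30 min later, mean of 3 per paw, against day −1 baseline. Mean ±SD; Grubbs outlier test; 1-way ANOVA with Dunnett's test.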

[6] = Lipophilicity, log D of the compound at pH 7.4; assay type: physicochemical; conditions: buffer
[7] = molecular target: Prostaglandin E2 receptor EP4 subtype (Mus musculus, UniProt P32240); assay: Antagonist activity at mouse EP4R assessed as inhibition of agonist-induced cAMP production by fluorescent cAMP tracer cAMP-d2 based FRET assay; assay type: functional
Chain of Prostaglandin E2 receptor EP4 subtype (Mus musculus, UniProt P32240) (P32240 whole entry): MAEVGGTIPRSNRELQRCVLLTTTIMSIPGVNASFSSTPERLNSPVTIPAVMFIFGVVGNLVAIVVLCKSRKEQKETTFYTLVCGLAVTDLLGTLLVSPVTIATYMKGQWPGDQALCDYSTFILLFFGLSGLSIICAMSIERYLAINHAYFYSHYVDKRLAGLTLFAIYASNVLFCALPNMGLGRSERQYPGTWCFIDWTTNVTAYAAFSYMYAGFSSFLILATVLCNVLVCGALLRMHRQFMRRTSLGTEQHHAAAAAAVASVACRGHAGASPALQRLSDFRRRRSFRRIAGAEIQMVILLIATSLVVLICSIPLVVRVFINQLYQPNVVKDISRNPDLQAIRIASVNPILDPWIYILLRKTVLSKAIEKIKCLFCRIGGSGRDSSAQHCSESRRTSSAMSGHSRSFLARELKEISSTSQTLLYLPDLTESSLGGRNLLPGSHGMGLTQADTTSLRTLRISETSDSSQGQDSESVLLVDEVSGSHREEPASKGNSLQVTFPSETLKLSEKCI

[8] = Kinetic solubility of the compound; assay type: physicochemical; conditions: read-out: Kinetic_solubility
[9] = Dose normalized AUC in Wistar rat at 1 mg/kg, po by LC-MS/MS analysis; assay type: ADME, organism-based; conditions: in vivo
Method in brief: (§2)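 Male Wistar rats dosed iv (0.3–1 mg/kg) or intragastrically (0.5–10 mg/kg) as solutions with solubilizers such as PEG400; cassette dosing of up to 3 compounds in some studies. Jugular blood taken 2 min to 24 h into Li-heparin tubes. Plasma precipitated with acetonitrile and run by LC-MS/MS. Non-compartmental PK analysis.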

[10] = Kinetic solubility of the compound at pH 6.5; assay type: physicochemical; conditions: buffer, read-out: Kinetic_solubility
[11] = Volume of distribution at steady state in Wistar rat at 1 mg/kg, po by LC-MS/MS analysis; assay type: ADME, organism-based; conditions: in vivo; method in brief: as §2
[12] = Blood clearance in Wistar rat at 1 mg/kg, iv by LC-MS/MS analysis; assay type: ADME, organism-based; conditions: whole blood; method in brief: as §2
[13] = molecular target: T1, UDP-glucuronosyltransferase 1A1 (Homo sapiens, UniProt P22309); assay: Drug metabolism in human hepatocytes assessed as UGT1A1-mediated acylglucuronide metabolite formation at 10 uM after 4 hrs by HPLC-UV and mass spectrometric analysis; assay type: ADME, cell-based
T1 sequence (P22309 whole entry): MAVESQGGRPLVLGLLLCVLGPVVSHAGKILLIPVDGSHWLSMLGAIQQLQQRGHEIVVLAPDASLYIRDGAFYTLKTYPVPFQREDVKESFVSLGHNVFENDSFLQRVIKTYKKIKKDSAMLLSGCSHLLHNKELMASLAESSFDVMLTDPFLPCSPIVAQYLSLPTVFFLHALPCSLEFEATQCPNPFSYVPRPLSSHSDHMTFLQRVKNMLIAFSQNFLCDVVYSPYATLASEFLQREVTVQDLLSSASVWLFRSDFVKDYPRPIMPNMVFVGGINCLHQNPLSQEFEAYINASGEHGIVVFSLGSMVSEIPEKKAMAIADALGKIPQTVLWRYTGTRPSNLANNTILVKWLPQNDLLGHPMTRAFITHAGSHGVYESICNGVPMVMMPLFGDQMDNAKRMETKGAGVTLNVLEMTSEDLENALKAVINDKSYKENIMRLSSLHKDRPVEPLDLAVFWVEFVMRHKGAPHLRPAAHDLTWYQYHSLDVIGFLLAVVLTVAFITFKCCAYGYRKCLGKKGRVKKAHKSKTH

[14] = Oral bioavailability in Wistar rat at 1 mg/kg by LC-MS/MS analysis; assay type: ADME, organism-based; conditions: in vivo; method in brief: as §2
[15] = molecular target: T2, UDP-glucuronosyltransferase 1A1 (Rattus norvegicus, UniProt Q64550); assay: Drug metabolism in rat hepatocytes assessed as UGT1A1-mediated acylglucuronide metabolite formation at 10 uM after 4 hrs by HPLC-UV and mass spectrometric analysis; assay type: ADME, cell-based
T2 sequence (Q64550 whole entry): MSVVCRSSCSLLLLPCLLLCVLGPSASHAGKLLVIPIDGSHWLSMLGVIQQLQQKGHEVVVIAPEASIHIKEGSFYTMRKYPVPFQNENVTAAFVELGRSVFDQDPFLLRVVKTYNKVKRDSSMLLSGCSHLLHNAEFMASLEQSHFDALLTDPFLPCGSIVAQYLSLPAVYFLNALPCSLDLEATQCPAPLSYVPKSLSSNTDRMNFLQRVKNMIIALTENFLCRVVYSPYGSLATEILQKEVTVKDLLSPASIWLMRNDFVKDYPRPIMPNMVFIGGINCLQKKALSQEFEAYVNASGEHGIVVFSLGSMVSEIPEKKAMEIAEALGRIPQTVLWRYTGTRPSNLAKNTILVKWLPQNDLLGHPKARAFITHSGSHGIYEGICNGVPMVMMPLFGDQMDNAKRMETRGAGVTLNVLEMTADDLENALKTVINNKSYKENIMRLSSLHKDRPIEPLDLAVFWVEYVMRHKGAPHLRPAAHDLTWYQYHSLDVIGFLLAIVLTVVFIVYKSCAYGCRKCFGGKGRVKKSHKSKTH

[16] = Volume of distribution at steady state in Wistar rat at 1 mg/kg, iv by LC-MS/MS analysis; assay type: ADME, organism-based; conditions: in vivo, read-out: Vdss; method in brief: as §2
[17] = Half life in Wistar rat at 1 mg/kg, iv by LC-MS/MS analysis; assay type: ADME, organism-based; conditions: in vivo; method in brief: as §2
[18] = Blood clearance in Wistar rat at 1 mg/kg, po by LC-MS/MS analysis; assay type: ADME, organism-based; conditions: whole blood; method in brief: as §2

Chain of Prostaglandin E2 receptor EP4 subtype (Homo sapiens, UniProt P35408) (P35408 whole entry): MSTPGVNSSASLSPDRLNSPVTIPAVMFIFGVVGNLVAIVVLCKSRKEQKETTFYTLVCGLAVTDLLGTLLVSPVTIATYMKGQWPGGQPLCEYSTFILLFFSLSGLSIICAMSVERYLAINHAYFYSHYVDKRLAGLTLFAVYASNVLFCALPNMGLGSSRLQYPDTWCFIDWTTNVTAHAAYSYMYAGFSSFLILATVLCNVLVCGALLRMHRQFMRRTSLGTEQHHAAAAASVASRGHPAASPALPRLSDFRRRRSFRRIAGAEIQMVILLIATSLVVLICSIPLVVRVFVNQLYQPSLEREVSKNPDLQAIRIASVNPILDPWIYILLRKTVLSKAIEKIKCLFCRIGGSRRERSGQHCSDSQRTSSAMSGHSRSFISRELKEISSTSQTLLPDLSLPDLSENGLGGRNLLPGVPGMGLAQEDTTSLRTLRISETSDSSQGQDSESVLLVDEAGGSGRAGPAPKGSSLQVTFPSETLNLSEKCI

SMILES: CCn1c2ccc(-c3nc4c(C)c(C(=O)O)ccc4n3CCOC)cc2c2cc(C(F)(F)F)ccc21
- IC50 [1]: 17.4 nM

SMILES: Cn1c2ccccc2c2cc(-c3nc4cc(C(=O)O)ccc4n3CC3CC3)ccc21
- IC50 [1]: 34.2 nM

SMILES: CCn1c2ccc(-c3nc4c(C)c(C(=O)O)ccc4n3CCOC)cc2c2c(C)cccc21
- IC50 [1]: 54.6 nM

SMILES: CCn1c2ccc(Cl)cc2c2cc(-c3nc4c(C)c(C(=O)O)ccc4n3CCOC)ccc21
- CLhep predicted at […], 1 µM [2]: 10 mL/min/kg
- efflux ratio at 2 h, 2 µM [3]: 0.5
- IC50 [1]: 4.4 nM
- Papp A→B at 2 h, 2 µM [4]: 20.8 ×10⁻⁶ cm/s

SMILES: CCn1c2ccc(C)cc2c2cc(-c3nc4c(C)c(C(=O)O)ccc4n3CCOC)ccc21
- Activity [5]: Active

SMILES: CCn1c2ccccc2c2cc(-c3nc4cc(C(=O)NS(=O)(=O)N(C)C)ccc4n3CCOC)ccc21
- IC50 [1]: 148 nM

SMILES: CCn1c2ccc(OC(F)(F)F)cc2c2cc(-c3nc4c(C)c(C(=O)O)ccc4n3CCOC)ccc21
- IC50 [1]: 366 nM

SMILES: CCn1c2ccccc2c2cc(-c3nc4c(F)c(C(=O)O)ccc4n3CCOC)ccc21
- IC50 [1]: 4.3 nM

SMILES: CCn1c2ccccc2c2cc(-c3nc4cc(C(=O)O)c(Cl)cc4n3CCOC)ccc21
- IC50 [1]: 751 nM

SMILES: CCn1c2ccccc2c2cc(-c3nc4cc(C(=O)O)ccc4n3CC3CCO3)ccc21 (stereo not drawn)
- IC50 [1]: 51.5 nM

SMILES: CCn1c2ccccc2c2cc(-c3nc4cc(S(=O)(=O)O)ccc4n3CCOC)ccc21
- IC50 [1]: 222 nM

SMILES: CCn1c2ccccc2c2cc(-c3nc4cc(-c5nnn[nH]5)ccc4n3CCOC)ccc21
- IC50 [1]: 6.8 nM

SMILES: CCn1c2ccccc2c2cc(-c3nc4cc(C(=O)O)ccc4n3CC3CC3)ccc21
- logD [6]: 3
- IC50 [7]: 113 nM
- solubility kinetic [8]: 3.2 µg/mL (≈ 7.81 µM)
- IC50 [1]: 12.8 nM

SMILES: CCn1c2ccccc2c2cc(-c3nc4cc(C(=O)O)ccc4n3CCOC)ccc21
- IC50 [7]: 81 nM
- IC50 [1]: 4.7 nM

SMILES: CCn1c2ccccc2c2cc(-c3nc4cc(C(=O)O)c(F)cc4n3CCOC)ccc21
- IC50 [1]: 34.6 nM

SMILES: CCn1c2ccc(-c3nc4c(C)c(C(=O)O)ccc4n3CCOC)cc2c2c(Cl)cccc21
- IC50 [1]: 65.5 nM

SMILES: CCn1c2ccccc2c2cc(-c3nc4cc(C(=O)O)ccc4n3C)ccc21
- IC50 [1]: 166 nM

SMILES: CCn1c2ccccc2c2cc(-c3nc4cc(-c5n[nH]c(=O)o5)ccc4n3CCOC)ccc21
- CLhep predicted at […], 1 µM [2]: 30 mL/min/kg
- efflux ratio at 2 h, 2 µM [3]: 0.9
- Papp A→B at 2 h, 2 µM [4]: 1.24 ×10⁻⁶ cm/s

SMILES: CCn1c2ccccc2c2cc(-c3nc4cc(C(=O)NS(C)(=O)=O)ccc4n3CCOC)ccc21
- CLhep predicted at […], 1 µM [2]: 26.7 mL/min/kg

SMILES: CCn1c2ccccc2c2cc(-c3nc4c(C)c(C(=O)O)ccc4n3CCOC)ccc21
- AUC/dose [9]: 20 kg·h/L
- solubility kinetic [10]: 150 µg/mL (≈ 351 µM)
- Vdss [11]: 0.36 L/kg
- clearance [12]: 1 mL/min/kg
- CLhep predicted at […], 1 µM [2]: 1.67 to 2.5 mL/min/kg
- Drug metabolism [13]: Metabolite_Detected
- bioavailability [14]: 92%
- Drug metabolism [15]: Metabolite_Detected
- Vd [16]: 0.36 L/kg
- efflux ratio at 2 h, 2 µM [3]: 1.1
- half-life [17]: 4.9 h
- IC50 [1]: 24.7 nM
- Papp A→B at 2 h, 2 µM [4]: 13.5 ×10⁻⁶ cm/s
- CL/F [18]: 1 mL/min/kg

SMILES: CCn1c2ccccc2c2cc(-c3nc4c(Cl)c(C(=O)O)ccc4n3CCOC)ccc21
- IC50 [1]: 15.9 nM

SMILES: CCn1c2ccccc2c2cc(-c3nc4cc(-c5noc(=O)[nH]5)ccc4n3CCOC)ccc21
- CLhep predicted at […], 1 µM [2]: 11.7 mL/min/kg
- efflux ratio at 2 h, 2 µM [3]: 3.3
- IC50 [1]: 6.1 nM
- Papp A→B at 2 h, 2 µM [4]: 2.63 ×10⁻⁶ cm/s

SMILES: CCn1c2ccc(-c3nc4c(C)c(C(=O)O)ccc4n3CCOC)cc2c2cccc(C)c21
- IC50 [1]: 4.2 nM

SMILES: CCn1c2ccccc2c2cc(-c3nc4cc(C(=O)O)ccc4n3-c3ccccc3)ccc21
- IC50 [1]: 3120 nM

SMILES: CCn1c2ccccc2c2cc(-c3nc4ccc(C(=O)O)cc4n3CCOC)ccc21
- IC50 [1]: 1420 nM

SMILES: CCn1c2ccccc2c2cc(-c3nc4cc(C(=O)NC)ccc4n3CC3CC3)ccc21
- logD [6]: 4.1
- solubility kinetic [8]: < 0.1 µg/mL
- IC50 [1]: 286 nM

Source: ChEMBL document CHEMBL4480399, “Identification of a Benzimidazolecarboxylic Acid Derivative (BAY 1316957) as a Potent and Selective Human Prostaglandin E2 Receptor Subtype 4 (hEP4-R) Antagonist for the Treatment of Endometriosis” (J Med Chem, 2019)
